Experimental data from ChEMBL document CHEMBL5335788, “Synthesis and evaluation of aromatic BDSF bioisosteres on biofilm formation and colistin sensitivity in pathogenic bacteria” (Eur J Med Chem, 2023).
Calls of active or inactive are those of the source. The calls are words filed in the database; no cut-off is given here.

Experiments:
[1] = system: Pseudomonas aeruginosa; experiment: Inhibition of biofilm formation in Pseudomonas aeruginosa PAO1 at 0.05 mM incubated for 24 hrs by crystal violet method; assay type: functional, organism-based
Summary of the method: (§1)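 Crystal violet assay in LB: log-phase bacteria at final 1×10^5 cfu/mL with sulfonamide at final 0.05 mM, 24 h at 37 °C. Biomass read at OD620, then wells washed, biofilm heat-fixed 65 °C 15 min, stained 0.1% crystal violet 15 min, dye eluted in 30% acetic acid, OD550 read. Neat DMSO control taken as 100%. Duplicates, at least two independent experiments; one-way ANOVA.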

[2] = system: Stenotrophomonas maltophilia; experiment: Inhibition of biofilm formation in Stenotrophomonas maltophilia K279a clinical isolate of rpf-1 subpopulation at 0.05 mM incubated for 24 hrs by crystal violet method; assay type: functional, organism-based; summary of the method: as §1
[3] = system: Burkholderia multivorans; experiment: Potentiation of colistin-induced antibacterial activity against Burkholderia multivorans B10 assessed as colistin MIC at 50 uM incubated for 20 hrs by susceptibility testing (Rvb > 128 ug/ml); assay type: functional
Summary of the method: (§2)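 Colistin MIC by broth microdilution in cation-adjusted Mueller-Hinton broth, log-phase cells at final 5×10^5 cfu/mL. Two-fold colistin dilutions in duplicate with sulfonamide at final 0.05 mM (from 10 mM DMSO stock); 20 h at 37 °C. OD550 read. MIC taken as the lowest colistin level reducing growth ≥80% versus growth control. At least two replicates.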

[4] = system: Burkholderia multivorans; experiment: Inhibition of biofilm formation in Burkholderia multivorans B10 at 0.05 mM incubated for 24 hrs by crystal violet method relative to control; assay type: functional; conditions: B10, 24 h; summary of the method: as §1
[5] = system: Escherichia coli; experiment: Antimicrobial activity against Escherichia coli ATCC 9637 assessed as microbial growth inhibition at 50 uM incubated for 20 hrs by broth microdilution method; assay type: functional, organism-based
Summary of the method: (§3)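 Overnight cultures in cation-adjusted Mueller-Hinton broth, subcultured 1:100; log-phase cells at final 1×10^5 cfu/mL exposed to sulfonamide at final 0.05 mM (from 10 mM DMSO stock) for 20 h at 37 °C. OD550 read after shaking. Growth expressed as percent of 0.5% DMSO control wells. Screened at least twice.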

[6] = system: Escherichia coli; experiment: Potentiation of colistin-induced antibacterial activity against Escherichia coli ATCC 9637 assessed as colistin MIC at 50 uM incubated for 20 hrs by susceptibility testing (reference value: 0.125 to 0.25 ug/ml); assay type: functional; summary of the method: as §2
[7] = system: Escherichia coli; experiment: Inhibition of biofilm formation in Escherichia coli ATCC 9637 at 0.05 mM incubated for 24 hrs by crystal violet method relative to control; assay type: functional; conditions: ATCC 9637, 24 h; summary of the method: as §1
[8] = system: Burkholderia multivorans; experiment: Antimicrobial activity against Burkholderia multivorans B10 assessed as microbial growth inhibition at 50 uM incubated for 20 hrs by broth microdilution method; assay type: functional, organism-based; summary of the method: as §3
[9] = system: Pseudomonas aeruginosa; experiment: Antimicrobial activity against Pseudomonas aeruginosa PAO1 assessed as microbial growth inhibition at 50 uM incubated for 20 hrs by broth microdilution method; assay type: functional, organism-based; summary of the method: as §3
[10] = system: Burkholderia cepacia; experiment: Potentiation of colistin-induced antibacterial activity against Burkholderia cepacia R6193 assessed as colistin MIC at 50 uM incubated for 20 hrs by susceptibility testing (Rvb > 256 ug/ml); assay type: functional; summary of the method: as §2
[11] = system: Burkholderia cenocepacia; experiment: Potentiation of colistin-induced antibacterial activity against Burkholderia cenocepacia 289 assessed as colistin MIC at 50 uM incubated for 20 hrs by susceptibility testing (Rvb > 256 ug/ml); assay type: functional; summary of the method: as §2
[12] = system: Stenotrophomonas maltophilia; experiment: Potentiation of colistin-induced antibacterial activity against Stenotrophomonas maltophilia K279a assessed as colistin MIC at 50 uM incubated for 20 hrs by susceptibility testing (reference value: 2 to 8 ug/ml); assay type: functional; summary of the method: as §2
[13] = Toxicity in Galleria mellonella larva assessed as larval survival at 50 uM
[14] = system: Acinetobacter baumannii; experiment: Potentiation of colistin-induced antibacterial activity against Acinetobacter baumannii ATCC 15308 assessed as colistin MIC at 50 uM incubated for 20 hrs by susceptibility testing (reference value: 0.25 to 0.5 ug/ml); assay type: functional; summary of the method: as §2
[15] = system: Pseudomonas aeruginosa; experiment: Potentiation of colistin-induced antibacterial activity against Pseudomonas aeruginosa assessed as colistin MIC at 50 uM incubated for 20 hrs by susceptibility testing (reference value: 1 to 2 ug/ml); assay type: functional; summary of the method: as §2
[16] = system: Stenotrophomonas maltophilia; experiment: Antimicrobial activity against Stenotrophomonas maltophilia K279a assessed as microbial growth inhibition at 50 uM incubated for 20 hrs by broth microdilution method; assay type: functional, organism-based; summary of the method: as §3
[17] = system: Acinetobacter baumannii; experiment: Antimicrobial activity against Acinetobacter baumannii ATCC 15308 assessed as microbial growth inhibition at 50 uM incubated for 20 hrs by broth microdilution method; assay type: functional, organism-based; summary of the method: as §3
[18] = Toxicity in Galleria mellonella larva assessed as larval survival at 50 uM in presence of colistin
[19] = system: Stenotrophomonas maltophilia; experiment: Potentiation of colistin-induced antibacterial activity against Stenotrophomonas maltophilia K279a infected in Galleria mellonella larva at 50 uM; assay type: functional, organism-based
Summary of the method: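 Larvae 300–400 mg, at least 15 per group, infected in last proleg with 1×10^4 cfu S. maltophilia K279a in PBS. After 60 min at 37 °C, chilled 15 min on ice, then injected with 5 μL PBS holding colistin at final 0.5 μg/mL, sulfonamide at final 50 μM, or both; 0.5% DMSO vehicle control. Kept at 37 °C, survival scored every 24 h for Kaplan-Meier curves. At least two larval batches.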

Structure (SMILES) | inhibition [1] | inhibition [2] | MIC [3] [µg/mL] | inhibition at 50 µM [4] [%] | growth inhibition (GI) [5] | MIC [6] [µg/mL] | inhibition at 50 µM [7] [%] | growth inhibition (GI) [8] | growth inhibition (GI) [9] | MIC [10] [µg/mL] | MIC [11] [µg/mL] | MIC [12] [µg/mL] | Activity [13] | MIC [14] [µg/mL] | MIC [15] [µg/mL] | growth inhibition (GI) [16] | growth inhibition (GI) [17] | Activity [18] | Activity [19]
CCCCCCCCCc1ccccc1C(=O)NS(=O)(=O)c1ccc(I)cc1 | inactive | inactive | > 128 | 35 | inactive | > 1 | 68 | Active | inactive | > 256 | > 256 | 4 | Non-Toxic | 2 | 8 | Active | inactive |  | 
CCCCCCCCCc1ccccc1C(=O)NS(=O)(=O)C(C)(C)C | inactive | inactive | > 128 | > 35 | inactive | 0.5 |  |  | inactive | > 256 | > 256 | 0.5 | Non-Toxic | 0.25 | 1 |  | inactive | Non-Toxic | Active
